# Laboratory results reported in ChEMBL document CHEMBL4043222, “Pyrrolizines: Design, synthesis, anticancer evaluation and investigation of the potential mechanism of action” (Bioorg Med Chem, 2017).
# Calls of active or inactive are those of the source. No cut-off for these calls is given here.
# Legend:
# MCF7 [1] = assay: Growth inhibition of human MCF7 cells by MTT assay; assay type: functional, cell-based
# In short: (§1)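 MTT viability. Cells seeded for 24 h, then exposed to compound for 48 h in DMEM/F-12 or DMEM with 5% FBS. Vehicle controls received matching DMSO. MTT added at 0.5 mg/mL for 3 h at 37 °C. Formazan dissolved in DMSO and absorbance read at 570 nm.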
# A549 [2] = assay: Growth inhibition of human A549 cells by MTT assay; assay type: functional, cell-based; in short: as §1
# Hep 3B2 = assay: Growth inhibition of human Hep3B cells by MTT assay; assay type: functional, cell-based; in short: as §1
# [3] = molecular target: T1, Prostaglandin G/H synthase 1 (Ovis aries, UniProt P05979); assay: Inhibition of ovine COX1 assessed as reduction in PGH2 formation by measuring PGF2alpha by colorimetric assay
# T1 sequence (P05979 whole entry): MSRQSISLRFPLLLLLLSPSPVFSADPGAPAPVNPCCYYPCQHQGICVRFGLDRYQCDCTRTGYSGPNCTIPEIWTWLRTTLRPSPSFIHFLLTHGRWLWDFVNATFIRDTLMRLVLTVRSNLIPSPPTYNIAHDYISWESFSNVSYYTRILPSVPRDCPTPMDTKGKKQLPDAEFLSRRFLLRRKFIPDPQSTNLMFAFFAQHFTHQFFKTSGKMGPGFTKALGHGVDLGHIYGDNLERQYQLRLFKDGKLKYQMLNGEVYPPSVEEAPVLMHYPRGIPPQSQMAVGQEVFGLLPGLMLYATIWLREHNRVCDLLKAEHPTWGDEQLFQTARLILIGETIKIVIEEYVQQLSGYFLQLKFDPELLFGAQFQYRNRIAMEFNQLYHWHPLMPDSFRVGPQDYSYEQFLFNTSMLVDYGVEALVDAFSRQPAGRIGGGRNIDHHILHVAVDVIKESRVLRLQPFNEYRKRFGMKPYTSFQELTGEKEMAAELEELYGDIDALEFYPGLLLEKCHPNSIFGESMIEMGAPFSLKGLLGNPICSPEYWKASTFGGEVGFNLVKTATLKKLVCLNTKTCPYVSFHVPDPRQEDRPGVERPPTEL
# In short: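 Colorimetric COX inhibitor screening kit run per the manufacturer, using ovine COX-1. IC50 calculated from three determinations.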
# [4] = molecular target: AMP-activated protein kinase (AMPK) alpha-1/beta-1/gamma-1 (Homo sapiens) (UniProt P54619+Q9Y478+Q13131); assay: Inhibition of AMPK alpha1/beta1/gamma1 (unknown origin) at 10 uM using [33P]-ATP after 20 to 40 mins by scintillation counting method; assay type: protein-complex assay
# [5] = molecular target: Mitogen-activated protein kinase kinase kinase 5 (Homo sapiens) (UniProt Q99683); assay: Inhibition of ASK1 (unknown origin) at 10 uM using [33P]-ATP after 20 to 40 mins by scintillation counting method
# [6] = molecular target: Tyrosine-protein kinase Blk (Homo sapiens) (UniProt P51451); assay: Inhibition of BLK (unknown origin) at 10 uM using [33P]-ATP after 20 to 40 mins by scintillation counting method
# [7] = molecular target: Epidermal growth factor receptor (Homo sapiens) (UniProt P00533); assay: Inhibition of EGFR (unknown origin) at 10 uM using [33P]-ATP after 20 to 40 mins by scintillation counting method
# [8] = molecular target: Ephrin type-A receptor 1 (Homo sapiens) (UniProt P21709); assay: Inhibition of EPHA1 (unknown origin) at 10 uM using [33P]-ATP after 20 to 40 mins by scintillation counting method
# [9] = molecular target: Vascular endothelial growth factor receptor 1 (Homo sapiens) (UniProt P17948); assay: Inhibition of FLT1 (unknown origin) at 10 uM using [33P]-ATP after 20 to 40 mins by scintillation counting method
# [10] = molecular target: Rhodopsin kinase GRK1 (Homo sapiens) (UniProt Q15835); assay: Inhibition of GRK1 (unknown origin) at 10 uM using [33P]-ATP after 20 to 40 mins by scintillation counting method
# [11] = molecular target: Glycogen synthase kinase-3 alpha (Homo sapiens) (UniProt P49840); assay: Inhibition of GSK3alpha (unknown origin) at 10 uM using [33P]-ATP after 20 to 40 mins by scintillation counting method
# [12] = molecular target: Ribosomal protein S6 kinase alpha-5 (Homo sapiens) (UniProt O75582); assay: Inhibition of MSK1 (unknown origin) at 10 uM using [33P]-ATP after 20 to 40 mins by scintillation counting method
# [13] = molecular target: Serine/threonine-protein kinase Nek1 (Homo sapiens) (UniProt Q96PY6); assay: Inhibition of NEK1 (unknown origin) at 10 uM using [33P]-ATP after 20 to 40 mins by scintillation counting method
# [14] = molecular target: 3-phosphoinositide-dependent protein kinase 1 (Homo sapiens) (UniProt O15530); assay: Inhibition of PDK1 (unknown origin) at 10 uM using [33P]-ATP after 20 to 40 mins by scintillation counting method
# [15] = molecular target: cGMP-dependent protein kinase 1 (Homo sapiens) (UniProt Q13976); assay: Inhibition of PRKG1 (unknown origin) at 10 uM using [33P]-ATP after 20 to 40 mins by scintillation counting method
# [16] = molecular target: Serine/threonine-protein kinase Sgk1 (Homo sapiens) (UniProt O00141); assay: Inhibition of SGK1 (unknown origin) at 10 uM using [33P]-ATP after 20 to 40 mins by scintillation counting method
# A549 [17] = assay: Induction of apoptosis in human A549 cells assessed as caspe-3/7 activation at 5 to 20 uM incubated for 24 hrs by Caspase-Glo 3/7 luminescence assay; assay type: functional, cell-based
# In short: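 A549 cells plated at 1 x 10^4 per well and allowed 24 h to settle. Medium removed, then compounds added for 24 h at 5, 10 and 20 μM. Vehicle controls received equivalent DMSO. Caspase-3/7 activity read by Caspase-Glo 3/7 luminescence (RLU). Mean ± S.D. (n = 5), experiment done 3 times. Compared with vehicle by one-way ANOVA with Dunnett's test.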
# MCF7 [18] = assay: Induction of cell cycle arrest in human MCF7 cells assessed as increase in accumulation at S phase at 5 and 10 uM by propidium iodide staining based flow cytometry relative to untreated control; assay type: functional
# In short: (§2)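 MCF-7 seeded at 1×10^5 cells/well and attached overnight, then given 0, 1, 5 or 10 µM for 24 h. Cells pooled, fixed overnight in 70% ice-cold ethanol, treated with RNase A and stained with PI. Flow cytometry on 20000 events with doublets gated out. Mean ± S.D. (n = 3). Compared with DMSO vehicle by one-way ANOVA with Dunnett's test.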
# MCF7 [19] = assay: Induction of cell cycle arrest in human MCF7 cells assessed as increase in accumulation at G2/M phase at 10 uM by propidium iodide staining based flow cytometry relative to untreated control; assay type: functional; in short: as §2
# MCF7 [20] = assay: Induction of apoptosis in human MCF7 cells assessed as viable cells level at 1 uM incubated for 24 hrs by Annexin V PI/FITC staining based flow cytometry (reference value: 72.3%); assay type: functional
# MCF7 [21] = assay: Induction of apoptosis in human MCF7 cells assessed as early apoptotic cells level at 1 uM incubated for 24 hrs by Annexin V PI/FITC staining based flow cytometry (reference value: 17.4%); assay type: functional
# MCF7 [22] = assay: Induction of apoptosis in human MCF7 cells assessed as late apoptotic cells level at 1 uM incubated for 24 hrs by Annexin V PI/FITC staining based flow cytometry (reference value: 9%); assay type: functional
# MCF7 [23] = assay: Induction of apoptosis in human MCF7 cells assessed as late necrosis cells level at 1 uM incubated for 24 hrs by Annexin V PI/FITC staining based flow cytometry (reference value: […]); assay type: functional
# MCF7 [24] = assay: Induction of apoptosis in human MCF7 cells assessed as viable cells level at 5 uM incubated for 24 hrs by Annexin V PI/FITC staining based flow cytometry (reference value: 72.3%); assay type: functional
# MCF7 [25] = assay: Induction of apoptosis in human MCF7 cells assessed as early apoptotic cells level at 5 uM incubated for 24 hrs by Annexin V PI/FITC staining based flow cytometry (reference value: 17.4%); assay type: functional
# MCF7 [26] = assay: Induction of apoptosis in human MCF7 cells assessed as late apoptotic cells level at 5 uM incubated for 24 hrs by Annexin V PI/FITC staining based flow cytometry (reference value: 9%); assay type: functional
# MCF7 [27] = assay: Induction of apoptosis in human MCF7 cells assessed as late necrosis cells level at 5 uM incubated for 24 hrs by Annexin V PI/FITC staining based flow cytometry (reference value: […]); assay type: functional
# MCF7 [28] = assay: Induction of apoptosis in human MCF7 cells assessed as viable cells level at 10 uM incubated for 24 hrs by Annexin V PI/FITC staining based flow cytometry (reference value: 72.3%); assay type: functional
# MCF7 [29] = assay: Induction of apoptosis in human MCF7 cells assessed as early apoptotic cells level at 10 uM incubated for 24 hrs by Annexin V PI/FITC staining based flow cytometry (reference value: 17.4%); assay type: functional
# MCF7 [30] = assay: Induction of apoptosis in human MCF7 cells assessed as late apoptotic cells level at 10 uM incubated for 24 hrs by Annexin V PI/FITC staining based flow cytometry (reference value: 9%); assay type: functional
# MCF7 [31] = assay: Induction of apoptosis in human MCF7 cells assessed as late necrosis cells level at 10 uM incubated for 24 hrs by Annexin V PI/FITC staining based flow cytometry (reference value: […]); assay type: functional
# [32] = molecular target: Activin receptor type-1-like (Homo sapiens) (UniProt P37023); assay: Inhibition of ALK1 (unknown origin) at 10 uM using [33P]-ATP after 20 to 40 mins by scintillation counting method
# [33] = molecular target: Casein kinase I isoform alpha (Homo sapiens) (UniProt P48729); assay: Inhibition of CK1alpha1 (unknown origin) at 10 uM using [33P]-ATP after 20 to 40 mins by scintillation counting method
# [34] = molecular target: Dual specificity tyrosine-phosphorylation-regulated kinase 3 (Homo sapiens) (UniProt O43781); assay: Inhibition of DYRK3 (unknown origin) at 10 uM using [33P]-ATP after 20 to 40 mins by scintillation counting method
# Sequence of Serine/threonine-protein kinase Sgk1 (Homo sapiens) (O00141 whole entry): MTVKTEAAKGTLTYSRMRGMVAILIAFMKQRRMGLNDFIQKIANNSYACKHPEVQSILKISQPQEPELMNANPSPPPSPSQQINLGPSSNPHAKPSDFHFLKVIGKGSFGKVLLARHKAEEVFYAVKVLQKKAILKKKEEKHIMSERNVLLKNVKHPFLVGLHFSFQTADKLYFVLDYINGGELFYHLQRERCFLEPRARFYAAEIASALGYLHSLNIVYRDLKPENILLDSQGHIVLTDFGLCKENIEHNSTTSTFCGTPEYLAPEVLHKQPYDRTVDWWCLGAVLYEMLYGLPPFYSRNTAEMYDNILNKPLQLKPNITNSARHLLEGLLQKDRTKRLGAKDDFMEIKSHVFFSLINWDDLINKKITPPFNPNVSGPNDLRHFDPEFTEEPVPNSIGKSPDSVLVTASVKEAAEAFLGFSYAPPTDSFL
# Sequence of Ribosomal protein S6 kinase alpha-5 (Homo sapiens) (O75582 whole entry, looked up): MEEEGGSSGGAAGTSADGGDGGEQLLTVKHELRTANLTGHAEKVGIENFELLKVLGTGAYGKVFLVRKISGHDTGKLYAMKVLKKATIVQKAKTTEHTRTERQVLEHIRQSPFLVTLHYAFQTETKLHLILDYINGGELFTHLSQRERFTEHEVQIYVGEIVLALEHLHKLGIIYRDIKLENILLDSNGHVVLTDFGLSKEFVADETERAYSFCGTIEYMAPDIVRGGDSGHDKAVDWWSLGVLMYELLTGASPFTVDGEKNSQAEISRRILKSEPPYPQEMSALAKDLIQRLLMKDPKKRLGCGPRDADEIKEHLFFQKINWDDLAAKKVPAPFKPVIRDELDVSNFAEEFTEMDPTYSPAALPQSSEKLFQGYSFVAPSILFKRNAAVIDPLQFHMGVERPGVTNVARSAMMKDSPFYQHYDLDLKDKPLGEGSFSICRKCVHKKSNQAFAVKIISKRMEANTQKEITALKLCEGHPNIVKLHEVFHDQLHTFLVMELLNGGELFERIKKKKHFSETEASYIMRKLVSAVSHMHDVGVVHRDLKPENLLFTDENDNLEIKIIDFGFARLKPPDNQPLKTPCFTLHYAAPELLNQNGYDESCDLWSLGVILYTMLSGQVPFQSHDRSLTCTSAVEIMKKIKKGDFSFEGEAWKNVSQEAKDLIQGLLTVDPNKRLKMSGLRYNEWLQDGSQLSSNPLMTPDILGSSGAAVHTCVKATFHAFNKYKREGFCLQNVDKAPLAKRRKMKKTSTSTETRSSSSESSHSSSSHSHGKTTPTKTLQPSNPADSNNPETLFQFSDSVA
# Sequence of Vascular endothelial growth factor receptor 1 (Homo sapiens) (P17948 whole entry): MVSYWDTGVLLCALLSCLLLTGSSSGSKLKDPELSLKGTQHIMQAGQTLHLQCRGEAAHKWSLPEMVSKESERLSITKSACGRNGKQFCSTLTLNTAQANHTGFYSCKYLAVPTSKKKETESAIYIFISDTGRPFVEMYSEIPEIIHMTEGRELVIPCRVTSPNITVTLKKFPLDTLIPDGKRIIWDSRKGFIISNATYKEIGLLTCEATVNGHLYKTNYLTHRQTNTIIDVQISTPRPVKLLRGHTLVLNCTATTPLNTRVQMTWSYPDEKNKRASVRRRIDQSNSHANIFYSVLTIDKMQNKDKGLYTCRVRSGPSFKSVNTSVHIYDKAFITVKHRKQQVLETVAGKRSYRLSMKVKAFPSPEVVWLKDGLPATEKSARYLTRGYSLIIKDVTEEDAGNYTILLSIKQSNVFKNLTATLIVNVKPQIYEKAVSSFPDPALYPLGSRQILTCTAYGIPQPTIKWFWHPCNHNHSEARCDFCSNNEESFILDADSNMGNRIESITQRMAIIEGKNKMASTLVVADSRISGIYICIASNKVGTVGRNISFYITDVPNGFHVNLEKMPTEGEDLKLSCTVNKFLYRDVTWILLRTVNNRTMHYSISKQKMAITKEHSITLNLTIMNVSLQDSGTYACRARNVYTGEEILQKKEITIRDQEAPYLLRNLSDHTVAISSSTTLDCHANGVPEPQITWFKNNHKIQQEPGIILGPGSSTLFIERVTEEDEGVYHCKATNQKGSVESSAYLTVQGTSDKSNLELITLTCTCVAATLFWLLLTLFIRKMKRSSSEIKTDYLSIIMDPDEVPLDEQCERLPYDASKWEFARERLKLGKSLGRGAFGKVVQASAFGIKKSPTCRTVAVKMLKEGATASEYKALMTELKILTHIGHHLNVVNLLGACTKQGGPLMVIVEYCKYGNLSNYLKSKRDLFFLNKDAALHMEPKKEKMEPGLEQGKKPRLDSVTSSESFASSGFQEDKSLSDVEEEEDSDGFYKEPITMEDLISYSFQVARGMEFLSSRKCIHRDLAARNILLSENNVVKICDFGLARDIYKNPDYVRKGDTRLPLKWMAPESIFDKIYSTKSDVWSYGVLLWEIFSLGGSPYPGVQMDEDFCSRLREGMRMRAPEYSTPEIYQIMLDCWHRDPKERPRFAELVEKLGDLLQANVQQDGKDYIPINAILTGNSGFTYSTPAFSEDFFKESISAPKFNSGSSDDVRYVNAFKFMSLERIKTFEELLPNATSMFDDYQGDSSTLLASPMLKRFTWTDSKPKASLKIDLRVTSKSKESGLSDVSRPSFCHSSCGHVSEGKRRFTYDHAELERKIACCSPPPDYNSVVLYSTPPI
# Sequence of Tyrosine-protein kinase Blk (Homo sapiens) (P51451 2-505 limits assumed): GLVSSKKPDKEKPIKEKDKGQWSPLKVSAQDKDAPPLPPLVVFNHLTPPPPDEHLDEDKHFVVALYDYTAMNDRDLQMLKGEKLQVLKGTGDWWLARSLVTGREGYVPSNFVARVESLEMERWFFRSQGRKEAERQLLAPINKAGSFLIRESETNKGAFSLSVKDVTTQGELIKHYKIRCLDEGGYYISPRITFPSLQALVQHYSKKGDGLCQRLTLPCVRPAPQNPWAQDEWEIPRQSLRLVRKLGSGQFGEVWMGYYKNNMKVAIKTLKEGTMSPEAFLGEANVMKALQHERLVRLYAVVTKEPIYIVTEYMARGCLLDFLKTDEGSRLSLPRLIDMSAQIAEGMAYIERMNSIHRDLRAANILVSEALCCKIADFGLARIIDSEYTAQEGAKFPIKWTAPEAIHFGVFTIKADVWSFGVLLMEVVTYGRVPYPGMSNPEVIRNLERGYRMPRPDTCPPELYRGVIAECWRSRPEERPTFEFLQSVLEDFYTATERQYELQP
# Sequence of AMP-activated protein kinase (AMPK) alpha-1/beta-1/gamma-1 (Homo sapiens) (P54619 whole entry): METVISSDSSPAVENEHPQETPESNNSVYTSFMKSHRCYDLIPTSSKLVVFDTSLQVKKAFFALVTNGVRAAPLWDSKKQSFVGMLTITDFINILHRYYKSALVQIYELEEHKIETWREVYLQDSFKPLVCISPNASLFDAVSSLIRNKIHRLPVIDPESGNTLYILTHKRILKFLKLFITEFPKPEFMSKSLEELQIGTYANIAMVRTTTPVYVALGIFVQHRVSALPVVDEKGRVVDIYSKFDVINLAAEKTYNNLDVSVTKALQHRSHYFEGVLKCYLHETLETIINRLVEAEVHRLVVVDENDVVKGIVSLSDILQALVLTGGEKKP
# Sequence of AMP-activated protein kinase (AMPK) alpha-1/beta-1/gamma-1 (Homo sapiens) (Q13131 whole entry partner): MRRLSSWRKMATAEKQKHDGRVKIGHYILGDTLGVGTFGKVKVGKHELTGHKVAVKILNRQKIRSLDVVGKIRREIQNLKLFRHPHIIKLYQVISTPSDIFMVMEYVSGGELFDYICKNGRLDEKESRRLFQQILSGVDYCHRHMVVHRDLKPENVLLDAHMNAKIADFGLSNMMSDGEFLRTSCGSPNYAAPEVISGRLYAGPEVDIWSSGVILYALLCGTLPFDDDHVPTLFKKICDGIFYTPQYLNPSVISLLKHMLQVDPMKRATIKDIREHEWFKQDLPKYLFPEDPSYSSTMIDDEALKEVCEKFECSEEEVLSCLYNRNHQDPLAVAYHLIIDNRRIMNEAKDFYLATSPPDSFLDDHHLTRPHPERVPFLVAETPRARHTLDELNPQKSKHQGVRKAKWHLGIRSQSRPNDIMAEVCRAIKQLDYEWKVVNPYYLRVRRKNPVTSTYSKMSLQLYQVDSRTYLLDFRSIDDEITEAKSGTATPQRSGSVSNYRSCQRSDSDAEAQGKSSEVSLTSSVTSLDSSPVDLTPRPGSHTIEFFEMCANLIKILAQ
# Sequence of AMP-activated protein kinase (AMPK) alpha-1/beta-1/gamma-1 (Homo sapiens) (Q9Y478 2-270 partner limits assumed): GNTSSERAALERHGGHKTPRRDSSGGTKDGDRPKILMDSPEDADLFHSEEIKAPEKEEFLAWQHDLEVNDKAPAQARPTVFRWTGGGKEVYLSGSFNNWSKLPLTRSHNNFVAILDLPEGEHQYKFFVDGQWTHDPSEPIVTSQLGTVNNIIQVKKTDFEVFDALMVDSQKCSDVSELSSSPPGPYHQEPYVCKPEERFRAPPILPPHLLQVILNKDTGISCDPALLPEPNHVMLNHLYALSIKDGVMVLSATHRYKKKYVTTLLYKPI
# Sequence of Rhodopsin kinase GRK1 (Homo sapiens) (Q15835 whole entry): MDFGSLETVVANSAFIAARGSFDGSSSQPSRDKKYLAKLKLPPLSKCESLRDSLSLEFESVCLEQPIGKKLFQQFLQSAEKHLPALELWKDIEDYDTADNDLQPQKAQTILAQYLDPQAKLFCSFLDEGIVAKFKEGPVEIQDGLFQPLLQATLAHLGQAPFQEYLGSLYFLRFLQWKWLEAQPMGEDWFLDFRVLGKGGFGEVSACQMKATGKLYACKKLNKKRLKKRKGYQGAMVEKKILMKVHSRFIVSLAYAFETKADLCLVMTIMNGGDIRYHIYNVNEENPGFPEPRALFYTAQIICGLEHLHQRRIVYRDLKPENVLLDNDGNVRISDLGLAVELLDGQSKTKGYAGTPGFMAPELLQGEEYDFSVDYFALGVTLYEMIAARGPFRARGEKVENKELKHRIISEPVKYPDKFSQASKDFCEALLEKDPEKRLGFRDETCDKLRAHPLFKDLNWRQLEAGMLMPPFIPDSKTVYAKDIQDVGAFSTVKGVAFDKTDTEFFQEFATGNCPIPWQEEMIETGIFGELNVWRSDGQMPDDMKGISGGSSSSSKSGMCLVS
smiles,measurement,setting,value
N#Cc1c(N=Cc2ccc3ccccc3c2)c(C(=O)Nc2ccc(Cl)cc2)n2c1CCC2,IC50,MCF7 [1],9.82 µM
same,IC50,A549 [2],11.2 µM
same,IC50,Hep 3B2,12.5 µM
same,IC50,[3],10.6 µM
N#Cc1c(N=Cc2cccnc2)c(C(=O)Nc2ccccc2)n2c1CCC2,IC50,MCF7 [1],11.7 µM
same,IC50,A549 [2],17.5 µM
same,IC50,Hep 3B2,25.8 µM
same,IC50,[3],11.3 µM
N#Cc1c(N=Cc2ccco2)c(C(=O)Nc2ccc(Cl)cc2)n2c1CCC2,IC50,MCF7 [1],15.7 µM
same,IC50,A549 [2],28.4 µM
same,IC50,Hep 3B2,27.5 µM
same,IC50,[3],8.41 µM
N#Cc1c(N=Cc2ccco2)c(C(=O)Nc2ccccc2)n2c1CCC2,IC50,MCF7 [1],8.35 µM
same,IC50,A549 [2],9.75 µM
same,IC50,Hep 3B2,12.8 µM
same,IC50,[3],6.54 µM
Cc1ccc(NC(=O)c2c(N=Cc3ccc4ccccc4c3)c(C#N)c3n2CCC3)cc1,IC50,MCF7 [1],7.76 µM
same,IC50,A549 [2],3.24 µM
same,IC50,Hep 3B2,8.69 µM
same,IC50,[3],12 µM
same,inhibition,[4],-11%
same,inhibition,[5],-19%
same,inhibition,[6],-16%
same,inhibition,[7],-47%
same,inhibition,[8],-37%
same,inhibition,[9],-10%
same,inhibition,[10],7%
same,inhibition,[11],-5%
same,inhibition,[12],-43%
same,inhibition,[13],8%
same,inhibition,[14],-27%
same,inhibition,[15],-4%
same,inhibition,[16],-16%
same,Activity,A549 [17],Active
same,Activity,MCF7 [18],Active
same,Activity,MCF7 [19],Active
same,Activity,MCF7 [20],72.2%
same,Activity,MCF7 [21],16.3%
same,Activity,MCF7 [22],10.7%
same,Activity,MCF7 [23],0.8%
same,Activity,MCF7 [24],66.9%
same,Activity,MCF7 [25],23.5%
same,Activity,MCF7 [26],8.5%
same,Activity,MCF7 [27],1.1%
same,Activity,MCF7 [28],62.1%
same,Activity,MCF7 [29],24.2%
same,Activity,MCF7 [30],12.9%
same,Activity,MCF7 [31],0.8%
Cc1ccc(NC(=O)c2ccc(CN3CCN(C)CC3)cc2)cc1Nc1nccc(-c2cccnc2)n1,inhibition,[32],-14%
same,inhibition,[4],-18%
same,inhibition,[5],-5%
same,inhibition,[6],3%
same,inhibition,[33],0%
same,inhibition,[34],10%
same,inhibition,[8],-22%
same,inhibition,[9],10%
same,inhibition,[10],-2%
same,inhibition,[11],1%
same,inhibition,[12],-49%
same,inhibition,[14],-34%
same,inhibition,[15],-4%
same,inhibition,[16],-3%
COc1cccc2c1C(=O)c1c(O)c3c(c(O)c1C2=O)C[C@@](O)(C(=O)CO)C[C@@H]3O[C@H]1C[C@H](N)[C@H](O)[C@H](C)O1 [DOXORUBICIN],IC50,MCF7 [1],2.3 µM
same,IC50,Hep 3B2,2.4 µM
N#Cc1c(N=Cc2cccs2)c(C(=O)Nc2ccccc2)n2c1CCC2,IC50,MCF7 [1],6.97 µM
same,IC50,A549 [2],12.5 µM
same,IC50,Hep 3B2,18.6 µM
same,IC50,[3],4.96 µM
